ChEMBL document CHEMBL1649179, “Pharmacokinetics of LB80331 and LB80317 following oral administration of LB80380, a new antiviral agent for chronic hepatitis B (CHB), in healthy adult subjects, CHB patients, and mice” (Antimicrob Agents Chemother, 2009)

Assays:
Homo sapiens [1] = experiment: AUC (0 to 24 hrs) in chronic hepatitis B virus infected patient assessed as (1-((2-amino-6-hydroxy-9H-purin-9-yl)methyl)cyclopropoxy)me at 60 mg, po qd for 4 weeks by LC-MS analysis; assay type: ADME, organism-based, Plasma; design: time < 24 hr, dose 60 mg, route oral; details: in vivo
Method in brief: (§1)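 CHB patients (HBsAg/HBeAg positive), six per cohort, oral once daily for 4 weeks. Plasma sampled at steady state (weeks 2–4), predose and at 0.5, 1, 2, 3, 4, 6, 8 and 24 h postdose. Analysis by validated LC-MS/MS after protein-precipitation extraction with a stable-isotope internal standard; LLOQ 10 ng/ml for LB80317. Noncompartmental analysis gives Cmax, AUC0-24 and terminal t1/2.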

Liver [2] = experiment: AUC (0 to 36 hrs) in CD-1 mouse liver assessed as di- and triphosphates of (1-((2-amino-6-hydroxy-9H-purin-9-yl)methyl)cyclopropoxy)me at 30 mg/kg, po administered as single dose by LC-MS analysis; assay type: ADME, organism-based; design: time < 36 hr, dose 30 mg/kg, route oral; details: in vivo
Method in brief: (§2)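 Male CD-1 mice given a single oral dose in 100% PEG 400. Samples extracted with perchloric acid and neutralized with ammonium bicarbonate. One aliquot assayed for the free analyte; the other treated with calf intestinal phosphatase to give the total including di-/triphosphates. Analysis by LC-MS/MS.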

Plasma [3] = experiment: Cmax in CD-1 mouse plasma assessed as (1-((2-amino-6-hydroxy-9H-purin-9-yl)methyl)cyclopropoxy)me at 30 mg/kg, po administered as single dose by LC-MS analysis; assay type: ADME, organism-based; design: dose 30 mg/kg, route oral; details: in vivo; method in brief: as §2
Plasma [4] = experiment: AUC (0 to 36 hrs) in CD-1 mouse plasma assessed as (1-((2-amino-6-hydroxy-9H-purin-9-yl)methyl)cyclopropoxy)me at 30 mg/kg, po administered as single dose by LC-MS analysis; assay type: ADME, organism-based; design: time < 36 hr, dose 30 mg/kg, route oral; details: in vivo; method in brief: as §2
Plasma [5] = experiment: Tmax in CD-1 mouse plasma assessed as (1-((2-amino-6-hydroxy-9H-purin-9-yl)methyl)cyclopropoxy)me at 30 mg/kg, po administered as single dose by LC-MS analysis; assay type: ADME, organism-based; design: dose 30 mg/kg, route oral; details: in vivo
Method in brief: (§3)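 Male CD-1 mice received 30 mg/kg orally in 100% PEG 400. Plasma and snap-frozen liver were taken from 3 mice per time point at 1, 2, 4, 6, 10, 24 and 36 h. Samples were extracted with perchloric acid and neutralized with ammonium bicarbonate. Free LB80331/LB80317 was measured directly by LC-MS/MS; total, including di- and triphosphates, was measured after calf intestinal phosphatase treatment.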

Liver [6] = experiment: Tmax in CD-1 mouse liver assessed as di- and triphosphates of (1-((2-amino-6-hydroxy-9H-purin-9-yl)methyl)cyclopropoxy)me at 30 mg/kg, po administered as single dose by LC-MS analysis; assay type: ADME, organism-based; design: dose 30 mg/kg, route oral; details: in vivo; method in brief: as §3
Liver [7] = experiment: AUC (0 to infinity) in CD-1 mouse liver assessed as (1-((2-amino-6-hydroxy-9H-purin-9-yl)methyl)cyclopropoxy)me at 30 mg/kg, po administered as single dose by LC-MS analysis; assay type: ADME, organism-based; design: time infinity, dose 30 mg/kg, route oral; details: in vivo; method in brief: as §2
Plasma [8] = experiment: AUC (0 to infinity) in CD-1 mouse plasma assessed as (1-((2-amino-6-hydroxy-9H-purin-9-yl)methyl)cyclopropoxy)me at 30 mg/kg, po administered as single dose by LC-MS analysis; assay type: ADME, organism-based; design: time infinity, dose 30 mg/kg, route oral; details: in vivo; method in brief: as §2
Liver [9] = experiment: Half life in CD-1 mouse liver assessed as di- and triphosphates of (1-((2-amino-6-hydroxy-9H-purin-9-yl)methyl)cyclopropoxy)me at 30 mg/kg, po administered as single dose by LC-MS analysis; assay type: ADME, organism-based; design: dose 30 mg/kg, route oral; details: in vivo; method in brief: as §2
Homo sapiens [10] = experiment: Half life in chronic hepatitis B virus infected patient assessed as (1-((2-amino-6-hydroxy-9H-purin-9-yl)methyl)cyclopropoxy)me at 30 mg, po qd for 4 weeks by LC-MS analysis; assay type: ADME, organism-based; details: in vivo, 672 h; method in brief: as §1
Homo sapiens [11] = experiment: Half life in chronic hepatitis B virus infected patient assessed as (1-((2-amino-6-hydroxy-9H-purin-9-yl)methyl)cyclopropoxy)me at 60 mg, po qd for 4 weeks by LC-MS analysis; assay type: ADME, organism-based; details: in vivo, 672 h; method in brief: as §1
Homo sapiens [12] = experiment: AUC (0 to 24 hrs) in chronic hepatitis B virus infected patient assessed as (1-((2-amino-6-hydroxy-9H-purin-9-yl)methyl)cyclopropoxy)me at 120 mg, po qd for 4 weeks by LC-MS analysis; assay type: ADME, organism-based, Plasma; design: dose 120 mg, time < 24 hr, route oral; details: in vivo; method in brief: as §1
Homo sapiens [13] = experiment: Tmax in chronic hepatitis B virus infected patient assessed as (1-((2-amino-6-hydroxy-9H-purin-9-yl)methyl)cyclopropoxy)me at 120 mg, po qd for 4 weeks by LC-MS analysis; assay type: ADME, organism-based; details: in vivo, 672 h
Method in brief: (§4)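 Daily oral LB80380 was given to CHB patients over 4 weeks. Blood was drawn on day 1 and at steady state (weeks 2–4), predose and 0.5–24 h postdose. Plasma LB80331 (LLOQ 5 ng/ml) and LB80317 (LLOQ 10 ng/ml) were measured by LC-MS/MS after protein-precipitation extraction. Tmax was taken by noncompartmental analysis.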

Homo sapiens [14] = experiment: Tmax in chronic hepatitis B virus infected patient assessed as (1-((2-amino-6-hydroxy-9H-purin-9-yl)methyl)cyclopropoxy)me at 60 mg, po qd for 4 weeks by LC-MS analysis; assay type: ADME, organism-based; details: in vivo, 672 h; method in brief: as §4
Liver [15] = experiment: Half life in CD-1 mouse liver assessed as (1-((2-amino-6-hydroxy-9H-purin-9-yl)methyl)cyclopropoxy)me at 30 mg/kg, po administered as single dose by LC-MS analysis; assay type: ADME, organism-based; design: dose 30 mg/kg, route oral; details: in vivo; method in brief: as §2
Plasma [16] = experiment: Half life in CD-1 mouse plasma assessed as (1-((2-amino-6-hydroxy-9H-purin-9-yl)methyl)cyclopropoxy)me at 30 mg/kg, po administered as single dose by LC-MS analysis; assay type: ADME, organism-based; design: dose 30 mg/kg, route oral; details: in vivo; method in brief: as §2
Homo sapiens [17] = experiment: Cmax in chronic hepatitis B virus infected patient assessed as (1-((2-amino-6-hydroxy-9H-purin-9-yl)methyl)cyclopropoxy)me at 60 mg, po qd for 4 weeks by LC-MS analysis; assay type: ADME, organism-based; design: dose 60 mg, route oral; details: in vivo, 672 h; method in brief: as §1
Liver [18] = experiment: Cmax in CD-1 mouse liver assessed as di- and triphosphates of (1-((2-amino-6-hydroxy-9H-purin-9-yl)methyl)cyclopropoxy)me at 30 mg/kg, po administered as single dose by LC-MS analysis; assay type: ADME, organism-based; design: dose 30 mg/kg, route oral; details: in vivo; method in brief: as §2
Homo sapiens [19] = experiment: AUC (0 to 24 hrs) in chronic hepatitis B virus infected patient assessed as (1-((2-amino-6-hydroxy-9H-purin-9-yl)methyl)cyclopropoxy)me at 240 mg, po qd for 4 weeks by LC-MS analysis; assay type: ADME, organism-based, Plasma; design: time < 24 hr, dose 240 mg, route oral; details: in vivo; method in brief: as §1
Liver [20] = experiment: AUC (0 to 36 hrs) in CD-1 mouse liver assessed as (1-((2-amino-6-hydroxy-9H-purin-9-yl)methyl)cyclopropoxy)me at 30 mg/kg, po administered as single dose by LC-MS analysis; assay type: ADME, organism-based; design: time < 36 hr, dose 30 mg/kg, route oral; details: in vivo; method in brief: as §2
Homo sapiens [21] = experiment: Tmax in chronic hepatitis B virus infected patient assessed as (1-((2-amino-6-hydroxy-9H-purin-9-yl)methyl)cyclopropoxy)me at 30 mg, po qd for 4 weeks by LC-MS analysis; assay type: ADME, organism-based; details: in vivo, 672 h; method in brief: as §4
Homo sapiens [22] = experiment: Half life in chronic hepatitis B virus infected patient assessed as (1-((2-amino-6-hydroxy-9H-purin-9-yl)methyl)cyclopropoxy)me at 120 mg, po qd for 4 weeks by LC-MS analysis; assay type: ADME, organism-based; details: in vivo, 672 h; method in brief: as §1
Homo sapiens [23] = experiment: AUC (0 to 24 hrs) in chronic hepatitis B virus infected patient assessed as (1-((2-amino-6-hydroxy-9H-purin-9-yl)methyl)cyclopropoxy)me at 30 mg, po qd for 4 weeks by LC-MS analysis; assay type: ADME, organism-based, Plasma; design: time < 24 hr, dose 30 mg, route oral; details: in vivo; method in brief: as §1
Homo sapiens [24] = experiment: Cmax in chronic hepatitis B virus infected patient assessed as (1-((2-amino-6-hydroxy-9H-purin-9-yl)methyl)cyclopropoxy)me at 30 mg, po qd for 4 weeks by LC-MS analysis; assay type: ADME, organism-based; design: dose 30 mg, route oral; details: in vivo, 672 h; method in brief: as §1
Liver [25] = experiment: Cmax in CD-1 mouse liver assessed as (1-((2-amino-6-hydroxy-9H-purin-9-yl)methyl)cyclopropoxy)me at 30 mg/kg, po administered as single dose by LC-MS analysis; assay type: ADME, organism-based; design: dose 30 mg/kg, route oral; details: in vivo; method in brief: as §2
Homo sapiens [26] = experiment: Cmax in chronic hepatitis B virus infected patient assessed as (1-((2-amino-6-hydroxy-9H-purin-9-yl)methyl)cyclopropoxy)me at 240 mg, po qd for 4 weeks by LC-MS analysis; assay type: ADME, organism-based; design: dose 240 mg, route oral; details: in vivo, 672 h; method in brief: as §1
Homo sapiens [27] = experiment: Half life in chronic hepatitis B virus infected patient assessed as (1-((2-amino-6-hydroxy-9H-purin-9-yl)methyl)cyclopropoxy)me at 240 mg, po qd for 4 weeks by LC-MS analysis; assay type: ADME, organism-based; details: in vivo, 672 h; method in brief: as §1
Liver [28] = experiment: AUC (0 to infinity) in CD-1 mouse liver assessed as di- and triphosphates of (1-((2-amino-6-hydroxy-9H-purin-9-yl)methyl)cyclopropoxy)me at 30 mg/kg, po administered as single dose by LC-MS analysis; assay type: ADME, organism-based; design: time infinity, dose 30 mg/kg, route oral; details: in vivo; method in brief: as §2
Liver [29] = experiment: Tmax in CD-1 mouse liver assessed as (1-((2-amino-6-hydroxy-9H-purin-9-yl)methyl)cyclopropoxy)me at 30 mg/kg, po administered as single dose by LC-MS analysis; assay type: ADME, organism-based; design: dose 30 mg/kg, route oral; details: in vivo; method in brief: as §3
Homo sapiens [30] = experiment: Cmax in chronic hepatitis B virus infected patient assessed as (1-((2-amino-6-hydroxy-9H-purin-9-yl)methyl)cyclopropoxy)me at 120 mg, po qd for 4 weeks by LC-MS analysis; assay type: ADME, organism-based; design: dose 120 mg, route oral; details: in vivo, 672 h; method in brief: as §1
Homo sapiens [31] = experiment: Tmax in chronic hepatitis B virus infected patient assessed as (1-((2-amino-6-hydroxy-9H-purin-9-yl)methyl)cyclopropoxy)me at 240 mg, po qd for 4 weeks by LC-MS analysis; assay type: ADME, organism-based; details: in vivo, 672 h; method in brief: as §4

AUC (Homo sapiens [1]): 433 ng·h/mL | AUC (Liver [2]): 1883 µM·h | Cmax (Plasma [3]): 0.6 µM | AUC (Plasma [4]): 6 µM·h | Tmax (Plasma [5]): 4 h | Tmax (Liver [6]): 1 h | AUC (Liver [7]): 3353 µM·h | AUC (Plasma [8]): 6 µM·h | t1/2 (Liver [9]): 8.3 h | t1/2 (Homo sapiens [10]): 53 h | t1/2 (Homo sapiens [11]): 62 h | AUC (Homo sapiens [12]): 1017 ng·h/mL | Tmax (Homo sapiens [13]): 3 h | Tmax (Homo sapiens [14]): 8 h | t1/2 (Liver [15]): 9.9 h | t1/2 (Plasma [16]): 8.6 h | Cmax (Homo sapiens [17]): 21 ng/mL | Cmax (Liver [18]): 107 µM | AUC (Homo sapiens [19]): 1449 ng·h/mL | AUC (Liver [20]): 3069 µM·h | Tmax (Homo sapiens [21]): 6 h | t1/2 (Homo sapiens [22]): 51 h | AUC (Homo sapiens [23]): 285 ng·h/mL | Cmax (Homo sapiens [24]): 12 ng/mL | Cmax (Liver [25]): 243 µM | Cmax (Homo sapiens [26]): 75 ng/mL | t1/2 (Homo sapiens [27]): 45 h | AUC (Liver [28]): 2152 µM·h | Tmax (Liver [29]): 1 h | Cmax (Homo sapiens [30]): 49 ng/mL | Tmax (Homo sapiens [31]): 4.5 h
SMILES: Nc1nc(O)c2ncn(CC3(OCP(=O)(O)O)CC3)c2n1 [LB80317]
